An excerpt weighted towards active compounds, which were near 9.5% of everything screened.
D1 mod = allosterically modulates the human D1 dopamine receptor. P21728. HEK293 D1, CRE-luciferase, dopamine EC30 potentiation; actives deviate in either direction. B-score at 10 µM. 5.9% of 58,000 active. AID 641;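 active = luminescence count or its row- and column-corrected plate score outside the 99.7% band of the plate's sample wells, on either side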
Jurkat viability = cytotoxic compounds reducing Jurkat cell viability; AID 463; 1.2% of 56,000 active; Jurkat E6.1 viability, ATP luminescence, 48 h; inhibition, % at 4 µM;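 active = inhibition above the mean inhibition of all tested compounds plus 3 SD, cut at about 28% in these data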
M1 agonist = M1 muscarinic receptor agonism | CHO-M1 cells, Fluo-4 calcium fluorescence, agonist mode; stronger effect = higher value | B-score at 10 µM | 3% of 64,000 active;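 active = fluorescence rise, raw or as B-score row- and column-corrected plate score, outside the 99.7% band of its plate's samples, either direction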
mHtt clearance = mutant huntingtin protein clearance; HeLa Exon1htt(103Q)mCFP, aggregate imaging; zero = plate's median compound well; inhibition, % at 1.5 µM; 0.42% of 47,000 active;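 active = inhibition of aggregate fluorescence above about 70%, also judged a hit by eye on the cell image, limit read from the data, passing the limit was not always enough; inconclusive = no rule stated for this call; inactive = not judged a hit on image review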;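 note: cells exposed to compound for three days before fixation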
HEK293 NFkB inh = lowers PMA/ionomycin-induced NF-kB signal in HEK293 cells. inhibition, % at 3 µM. HEK-293 NF-kB luciferase reporter, luminescence. 0.21% of 62,000 active;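 active = inhibition above the mean of all tested compounds plus 3 SD, cut at about 40% in these data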;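 note: 0% = stimulated DMSO wells and 100% = 10 µM reference inhibitor 5653914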
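Reagent: PMA plus ionomycin mix as NF-kB-activating stimulus. Assay system: NF-kB luciferase reporter HEK-293 cells. Technique: luminescence from luciferase substrate reagent. Incubation: 1 h compound pre-incubation, 16 h PMA/ionomycin at 37 °C. Benchmarks: DMSO only as uninhibited control, 10 µM reference inhibitor as full inhibition. Repeats: tested once.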
M1 antagonist = M1 muscarinic receptor (rat) antagonism. P08482. CHO-M1 cells, Fluo-4 calcium, ACh EC80 antagonist mode; stronger effect = lower value. B-score at 10 µM. 3.4% of 64,000 active;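 active = calcium fluorescence response, raw or row-and-column corrected B-score, differing from the plate sample mean either way at a set confidence level, mostly lower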
Target sequence (P08482 whole entry, looked up): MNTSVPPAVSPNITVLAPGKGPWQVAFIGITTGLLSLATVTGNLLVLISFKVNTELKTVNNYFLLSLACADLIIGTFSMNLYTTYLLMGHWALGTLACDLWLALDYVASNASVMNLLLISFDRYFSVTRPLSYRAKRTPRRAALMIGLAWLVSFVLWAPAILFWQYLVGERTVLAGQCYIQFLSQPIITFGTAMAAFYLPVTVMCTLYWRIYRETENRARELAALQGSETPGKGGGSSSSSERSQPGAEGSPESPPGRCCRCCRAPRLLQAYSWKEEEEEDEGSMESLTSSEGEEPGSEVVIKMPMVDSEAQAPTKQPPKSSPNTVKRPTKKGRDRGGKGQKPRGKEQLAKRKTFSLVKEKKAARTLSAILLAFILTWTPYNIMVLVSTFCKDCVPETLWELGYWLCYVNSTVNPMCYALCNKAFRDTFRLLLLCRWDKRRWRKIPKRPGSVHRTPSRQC
M1 ag confirm = confirmation of rat M1 muscarinic receptor agonists; 19% of 1,700 active; fluorescence change (max-min) at 10 µM; CHO-M1 cells, Fluo-4 calcium fluorescence, agonist mode; actives lie on both sides; AID 1488; shares compounds with M1 agonist;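 active = fluorescence change differs from the solvent-only DMSO control mean at a set confidence level in both duplicate runs; inconclusive = differs from solvent-only control mean in just one of two runs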;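 note: an EC20 dose of acetylcholine follows compound addition during the same imaging run; raw fluorescence intensity difference in instrument units with no normalization to controls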
M4 ag counter = rat M4 muscarinic agonism, M1 counter-screen | 9% of 1,700 active | AID 1741 | CHO M4/Gqi5 cells, Fluo-4 calcium fluorescence, agonist mode; actives lie on both sides | fluorescence change (max-min) at 10 µM | shares compounds with M1 agonist;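 active = fluorescence change differing from the plate's solvent-only control wells at 99.7% confidence in both duplicates, whether higher or lower; inconclusive = differs from solvent controls in only one of two duplicates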
Active calls of the source: *; ? = inconclusive; / = no result shown.

SMILES	D1 mod	Jurkat viability	M1 agonist	mHtt clearance	HEK293 NFkB inh	M1 antagonist	M1 ag confirm	M4 ag counter
COc1ccc(NC(=O)CC#N)cc1OC	/	/	/	-11	/	/	/	/
N#CC(c1nc2ccccc2nc1N1CCCC1)S(=O)(=O)c1cccs1 (centres undefined)	0.39	0	0.35	/	2	0.69	/	/
Cc1ccc(CN2CCNC(=O)C2CC(=O)O)cc1 (centres undefined)	0.33	-3	-0.03	/	2	0.98	/	/
O=C(C1Cc2ccccc2CN1S(=O)(=O)c1cccs1)N1CCCCC1 (centres undefined)	-0.42	-2	0.045	2	5	0.45	/	/
CCOc1ccc(-c2nc(C#N)c(NCC3CCCO3)o2)cc1 (centres undefined)	/	/	/	12	/	/	/	/
CCOc1ccc2nc(NCCCNS(=O)(=O)c3ccccc3)c(C#N)cc2c1	0.5	9	-1.4	6	0	-0.018	/	/
COc1ccc(OC)c(CN2CCN(C(=O)c3cccs3)CC2)c1	0.59	-8	15*	26	4	-0.4	-19	?
COc1ccccc1/C=C/C(=O)c1c2c(c(C)[nH]c1=O)CCCC2	/	/	/	17	/	/	/	/
NCCCCCc1nnc(SCC(=O)c2ccc(Cl)cc2)o1	0.086	2	/	-5	-3	/	/	/
Cc1nc2ccccc2c2oc(C(=O)N3CCN(C4CCCCC4)CC3)cc12	-1.3	15	2.4*	/	6	-3.2*	?	-43
CC(C)N(CCCNC(=O)CC1Oc2ccccc2NC1=O)Cc1ccccc1 (centres undefined)	-0.82	-13	-0.032	-26	20	-0.57	/	/
CC(=O)c1cccc(-n2nnnc2SCC(=O)Nc2cccc(NC(=O)c3ccco3)c2)c1	0.026	5	3.6*	12	8	-0.13	-28	?
CCc1ccc(-c2nc(CSCC(=O)N3CCN(c4ccccn4)CC3)c(C)o2)cc1	-1.6	25	4.6*	-15	11	-1.4	-6.3	?
COCCCn1c(C)nc2c(c1=O)c1nc3ccccc3nc1n2CCc1ccccc1	/	/	2.1	-44	/	-0.032	/	/
CCOC(=O)Cc1nnc2c(Nc3ccccc3F)nc3nonc3n12	-2.5	12	4.3*	32	24	-0.64	?	-54
Cc1ccc(C(=O)NCCn2cc(SCC(=O)Nc3nnc(C)s3)c3ccccc32)cc1	-1.3	4	2.9*	/	26	-0.094	?	-58
Cc1cccc(N2CCN(c3nnnn3-c3ccccc3)CC2C)c1 (centres undefined)	/	/	-0.89	/	0	-0.02	/	/
C=CCNC(=O)C1CC(=O)N(c2ccc(OCC(=O)NCc3ccccc3)cc2)C1 (centres undefined)	-0.1	-2	-0.43	42	3	0	/	/
COc1ccc(N2CCN(C(=O)CC3NC4CCCCC4NC3=O)CC2)cc1 (centres undefined)	1.5	5	-0.043	/	9	-0.23	/	/
COc1ccc(N(CC(=O)NC2CCCC2)C(=O)Cn2nnc(-c3ccc(F)cc3)n2)cc1OC	0.0057	1	0.89	/	25	0.0054	/	/
Cc1nc2ccccc2c(=O)n1NC(=O)Cc1ccccc1	/	/	/	-30	/	/	/	/
O=C(NCCN1CCOCC1)c1cc2sccc2n1Cc1ccc(F)cc1	-0.78	-1	-0.83	/	8	-0.92	/	/
C=CCn1c(/N=C/c2ccc(N(C)C)cc2)nc2ccccc21	-0.51	-4	15*	20	-9	-1.2	118*	114
COCCn1c(CN2CCN(c3ccc(F)cc3)CC2)nc2c1c(=O)n(C)c(=O)n2C	-1.1	4	-0.15	/	19	0.42	/	/
COc1ccc(C2C(C#N)=C(N)Oc3cc(C)n(Cc4ccncc4)c(=O)c32)cc1 (centres undefined)	0.55	10	0.27	0	17	0.0088	/	/
SMILES	D1 mod	Jurkat viability	M1 agonist	mHtt clearance	HEK293 NFkB inh	M1 antagonist	M1 ag confirm	M4 ag counter
Nc1c(S(=O)(=O)c2ccccc2)c2nc3ccccc3nc2n1Cc1ccco1	/	/	2.9*	-23	0	0.058	24	-40
O=C(Cn1cc2c(n1)CCCC2)NCCCN1CCN(Cc2ccccc2)CC1	1.2	-1	0.074	/	5	-0.18	/	/
Cc1nc2ccccc2c(=O)n1NCc1cc(Br)cs1	/	-1	4.4*	/	11	-0.19	-5.2	-13
COCCn1nnnc1C(c1cccc(OC)c1OC)N1CCN(C2CCCCC2)CC1 (centres undefined)	-0.026	3	18*	-30	2	0.42	?	-51
COc1ccc(C(C(C(=O)c2ccco2)N2CCOCC2)N2CCOCC2)cc1 (centres undefined)	-0.04	0	0.41	-41	6	-0.041	/	/
CCN1CCCC1CNC(=O)Cn1cccc1C(=O)c1ccccc1 (centres undefined)	0.096	2	-0.37	46	16	-1.4	/	/
O=C(CCCn1c(=O)c2sccc2n(CC(=O)OCc2ccccc2)c1=O)NCc1ccco1	-0.34	0	4.7*	-5	14	-1.4	-28*	-72*
COC(=O)c1ccc(Oc2nc(C)cc(Oc3ccccc3)n2)cc1	0.37	-14	0.35	-16	9	-0.18	/	/
CC1CCN(c2nc(-c3ccco3)c3c(c2C#N)CC(C)(C)OC3)CC1	4.2	3	4.5*	/	12	0.094	-1.4	-16
Oc1ccc2oc3c(c2c1/C=N/n1cnnc1)CCCC3	-0.71	9	1.3*	-19	15	1.2	?	-61
CCN(C(=O)c1ccc(C(C)(C)C)cc1)c1nnc(Cn2nnc3ccccc32)s1	-1.3	101*	3.2*	19	40*	-0.64	?	-54
COc1cc2c(C#N)c(N3CCN(c4ccccc4OC)CC3)nc(N)c2c(N)n1	-0.29	/	3.4*	/	15	-0.1	-27*	-45
Cc1cccc(NC(=O)C2CCCN(S(=O)(=O)c3cccc4cccnc34)C2)c1 (centres undefined)	1.2	-5	1.1	/	-2	-1.5	/	/
N#Cc1c(N)sc(=S)c2c1CCCC2	/	6	-0.46	/	21	-0.026	/	/
CCC(=NC(C)c1ccccc1)c1c(O)n(C)c(=O)n(C)c1=O (centres undefined)	-1.3	54*	3.8*	-50	9	-0.51	-6.7	-28
CCc1nn(C(C)C(=O)NCCN2CCN(c3cccc(C)c3C)CC2)c(=O)c2cc3occc3n12 (centres undefined)	-1	-2	3.8*	/	21	0.03	?	-75
CCc1ccc(Cn2nnc(C(=O)NCc3ccccc3OC)c2N)cc1	-0.075	-1	2.2*	/	3	0.14	-29	-23
Cc1cc(C)c2c(n1)nn1c(NCCCN3CCOCC3)cc(C)nc21	-0.6	1	0.61	-29	5	0.072	/	/
O=C1CC(=C2c3ccccc3-c3ccccc32)C(=O)N1CCN1CCN(c2ccccc2)CC1	/	/	/	-35	/	/	/	/
Cc1sc2c(c1C)c(=O)n(-c1ccccc1)c1nnc(C)n21	3.1	-3	0.2	-31	16	0.037	/	/
Cc1c(C(=O)OCCOC(C)C)[nH]c2c1C(=O)CC(c1ccco1)C2 (centres undefined)	0.46	100*	6.7*	/	48*	-2*	?	-80*
